In ChEMBL document CHEMBL1123645, “Phenylephrine derivatives as leukotriene D4 antagonists” (J Med Chem, 1987):
Blank lines part the entries; values can stand above or below the compound they belong to. Active and inactive are the calls of the source. The rule behind the calls is not given here.

Key:
Cavia porcellus [1] = experiment: Inhibition of LTD4 (leukotriene) induced bronchospasm in the guinea pig when administered intraduodenally at 25 mg/kg
Cavia porcellus [2] = experiment: Inhibition of Ovalbumin (OA) induced bronchospasm in the guinea pig when administered intraduodenally (50 mg/kg); NA means not active; type: functional, organism-based
How it was run: (§1)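 Guinea pig bronchoconstriction induced by LTD4 or by ovalbumin. Antagonist was given intraduodenally 10 min before the agonist. […] Single-dose lines give percent inhibition at the stated id dose.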

Cavia porcellus [3] = experiment: Inhibition of LTD4 (leukotriene) induced bronchospasm in the guinea pig when administered perorally (50 mg/kg)
Cavia porcellus [4] = experiment: Inhibition of LTD4 (leukotriene) induced bronchospasm in the guinea pig when administered intraduodenally (50 mg/kg)
[5] = target: Cysteinyl leukotriene receptor (Homo sapiens) (UniProt Q9Y271+Q9NS75); experiment: Inhibition of Ovalbumin (OA) induced bronchospasm in the guinea pig when administered intraduodenally (50 mg/kg); type: functional, organism-based; conditions: Cavia porcellus; target entry is the homologue from another species
How it was run: as §1

Cavia porcellus [6] = experiment: Inhibition of Ovalbumin (OA) induced bronchospasm in the guinea pig when administered intraduodenally at 25 mg/kg; NA means not active; type: functional, organism-based; design: dose 25 mg/kg
How it was run: as §1

Cavia porcellus [7] = experiment: Inhibition of LTD4 (leukotriene) induced bronchospasm in the guinea pig when administered perorally (50 mg/kg); remark: listed apart in the source
Cavia porcellus [8] = experiment: Inhibition of Ovalbumin (OA) induced bronchospasm in the guinea pig when administered intraduodenally at 25 mg/kg; type: functional; conditions: route intraduodenal
How it was run: as §1

Cavia porcellus [9] = experiment: Inhibition of LTD4 (leukotriene) induced bronchospasm in the guinea pig when administered perorally (50 mg/kg); NA means not active; type: functional, organism-based
How it was run: (§2)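 Guinea pig bronchoconstriction induced by LTD4 or by ovalbumin. Antagonist was dosed orally to awake animals 120 min before the agonist, which is 95 min before anesthetic. […] Single-dose lines give percent inhibition at the stated oral dose.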

Cavia porcellus [10] = experiment: Inhibition of Ovalbumin (OA) induced bronchospasm in the guinea pig when administered perorally (50 mg/kg); NA means not active,<10%inhibition; type: functional, organism-based
How it was run: as §2

Cavia porcellus [11] = experiment: Inhibition of Ovalbumin (OA) induced bronchospasm in the guinea pig when administered perorally (50 mg/kg); type: functional
How it was run: as §2

Cavia porcellus [12] = experiment: Inhibition of LTD4 (leukotriene) induced bronchospasm in the guinea pig when administered intraduodenally (50 mg/kg); type: functional
How it was run: as §1

Cavia porcellus [13] = experiment: Inhibition of LTD4 (leukotriene) induced bronchospasm in the guinea pig when administered perorally (25 mg/kg), A minus(-)number indicates potentiation.; NA means not active; type: functional, organism-based
How it was run: as §2

Cavia porcellus [14] = experiment: Antagonist activity was determined by the ability to inhibit of ovalbumin induced bronchospasm when administered per orally; type: functional; conditions: po
How it was run: as §2

Cavia porcellus [15] = experiment: Antagonist activity was determined by the ability to inhibit of ovalbumin induced bronchospasm when administered intraduodenally; type: functional; conditions: intraduodenal
How it was run: as §1

Cavia porcellus [16] = experiment: Relative inhibitory potency against LTD4 (leukotriene D4) induced bronchospasm when administered intraduodenally; type: functional
Cavia porcellus [17] = experiment: Relative inhibitory potency against LTD4 (leukotriene D4) induced bronchospasm when administered per orally; type: functional
Cavia porcellus [18] = experiment: Relative inhibitory potency against ovalbumin induced bronchospasm when administered intraduodenally; type: functional
Cavia porcellus [19] = experiment: Relative inhibitory potency against ovalbumin induced bronchospasm when administered per orally; type: functional
Cavia porcellus [20] = experiment: Antagonist activity was determined by the ability to inhibit of LTD4 (leukotriene D4) induced bronchospasm when administered intraduodenally; type: functional; conditions: intraduodenal
How it was run: as §1

Cavia porcellus [21] = experiment: Antagonist activity was determined by the ability to inhibit of LTD4 (leukotriene D4) induced bronchospasm when administered per orally; type: functional; conditions: po
How it was run: as §2

Cavia porcellus [22] = species: Cavia porcellus; experiment: relative potency antagonist on LTD4-induced contraction of isolated guinea pig; type: functional
How it was run: (§3)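 Guinea pig tracheal spirals stretched to near-optimal length and equilibrated 1.5 h, washed every 15 min. Indomethacin (5 μM) was present in all tissues. Cumulative LTD4 dose-response curves were recorded isometrically via force transducers. Paired proximal/distal strips from one animal got solvent control or drug. Values are negative log, mean ± SEM, and were compared by Student's t test.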

Cavia porcellus [23] = species: Cavia porcellus; experiment: Antagonist activity towards LTD4-induced contraction of isolated guinea pig; type: functional
How it was run: as §3

[24] = target: Cyclooxygenase (Rattus norvegicus); experiment: Ability to inhibit Prostaglandin G/H synthase in rat
Cavia porcellus [25] = experiment: Inhibition of LTD4 (leukotriene) induced bronchospasm in the guinea pig when administered perorally at 25 mg/kg; NA means not active; type: functional, organism-based; design: dose 25 mg/kg
How it was run: as §2

Chain of Cysteinyl leukotriene receptor (Homo sapiens) (Q9NS75 whole entry, looked up): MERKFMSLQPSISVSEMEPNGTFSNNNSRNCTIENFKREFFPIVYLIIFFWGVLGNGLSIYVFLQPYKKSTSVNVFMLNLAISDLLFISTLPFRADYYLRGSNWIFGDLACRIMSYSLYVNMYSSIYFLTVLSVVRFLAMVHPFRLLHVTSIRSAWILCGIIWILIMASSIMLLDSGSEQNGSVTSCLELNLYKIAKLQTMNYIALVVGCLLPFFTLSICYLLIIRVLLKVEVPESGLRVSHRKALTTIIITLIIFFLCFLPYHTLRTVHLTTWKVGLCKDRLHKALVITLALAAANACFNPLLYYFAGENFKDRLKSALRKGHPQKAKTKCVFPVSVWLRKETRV
Chain of Cysteinyl leukotriene receptor (Homo sapiens) (Q9Y271 whole entry, looked up): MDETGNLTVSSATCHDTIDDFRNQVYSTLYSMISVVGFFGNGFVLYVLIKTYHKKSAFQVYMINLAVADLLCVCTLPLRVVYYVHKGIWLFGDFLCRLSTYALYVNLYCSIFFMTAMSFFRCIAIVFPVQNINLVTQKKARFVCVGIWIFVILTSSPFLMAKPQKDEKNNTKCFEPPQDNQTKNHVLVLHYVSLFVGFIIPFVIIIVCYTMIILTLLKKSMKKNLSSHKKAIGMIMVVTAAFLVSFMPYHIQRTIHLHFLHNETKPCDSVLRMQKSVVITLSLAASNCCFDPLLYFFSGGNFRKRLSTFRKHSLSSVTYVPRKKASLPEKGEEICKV

- inhibition (Cavia porcellus [1]): 36%
Structure (SMILES): CCOC(=O)NCC(O)c1cccc(OCc2ccc3ccccc3n2)c1 (configuration not stated)

- inhibition (Cavia porcellus [3]): 33%
- inhibition (Cavia porcellus [4]): 56%
Structure (SMILES): CN(C)S(=O)(=O)N(C)C[C@H](O)c1cccc(OCc2ccc3ccccc3n2)c1
- inhibition (Cavia porcellus [2]): inactive

- inhibition [5]: 23%
- inhibition (Cavia porcellus [4]): 71%
Structure (SMILES): COC(=O)C1CCCN1C(=O)N(C)C[C@H](O)c1cccc(OCc2ccc3ccccc3n2)c1 (some centres not stated)

- inhibition (Cavia porcellus [4]): 99%
Structure (SMILES): CN1C[C@H](c2cccc(OCc3ccc4ccccc4n3)c2)OC1=O
- inhibition (Cavia porcellus [6]): inactive

- inhibition (Cavia porcellus [7]): inactive
- inhibition (Cavia porcellus [1]): 77%
Structure (SMILES): c1cc(OCc2ccc3ccccc3n2)cc(C2CN=C(c3ccncc3)O2)c1 (configuration not stated)

- inhibition (Cavia porcellus [4]): 41%
Structure (SMILES): c1cc(OCc2ccc3ccccc3n2)cc(C2CN=C(c3cccs3)O2)c1 (configuration not stated)

- inhibition (Cavia porcellus [4]): 92%
Structure (SMILES): c1ccc(C2=NCC(c3cccc(OCc4ccc5ccccc5n4)c3)O2)nc1 (configuration not stated)
- inhibition in vivo at 25 mg/kg (Cavia porcellus [8]): 87%

- inhibition (Cavia porcellus [1]): 20%
Structure (SMILES): O=C(NCC(O)c1cccc(OCc2ccc3ccccc3n2)c1)c1ccccn1 (configuration not stated)

- inhibition (Cavia porcellus [3]): 15%
- inhibition (Cavia porcellus [7]): 15%
- inhibition (Cavia porcellus [4]): 93%
Structure (SMILES): CN(C)C(=O)N(C)C[C@H](O)c1cccc(OCc2ccc3ccccc3n2)c1

- inhibition (Cavia porcellus [4]): 80%
Structure (SMILES): CCC1=NCC(c2cccc(OCc3ccc4ccccc4n3)c2)O1 (configuration not stated)
- inhibition (Cavia porcellus [6]): inactive

- inhibition [5]: 66%
- inhibition (Cavia porcellus [3]): 13%
- inhibition (Cavia porcellus [4]): 51%
Structure (SMILES): CCC(=O)N(C)C[C@H](O)c1cccc(OCc2nc3ccccc3n2C)c1

- inhibition (Cavia porcellus [4]): 26%
Structure (SMILES): CCN(CC)C(=O)N(C)CC(=O)c1cccc(OCc2ccc3ccccc3n2)c1

- inhibition [5]: 80%
- inhibition (Cavia porcellus [4]): 54%
Structure (SMILES): CCNC(=O)O[C@@H](CN(C)C(=O)N(CC)CC)c1cccc(OCc2ccc3ccccc3n2)c1
- inhibition (Cavia porcellus [9]): inactive

- inhibition [5]: 84%
- inhibition (Cavia porcellus [3]): 38%
- inhibition (Cavia porcellus [4]): 77%
Structure (SMILES): CCN(CC)C(=O)N(C)C[C@H](O)c1cccc(OCc2nc3ccccc3n2C)c1
- inhibition (Cavia porcellus [10]): inactive

- inhibition [5]: 36%
- inhibition (Cavia porcellus [4]): 59%
Structure (SMILES): CCN(CC)C(=O)N(C)C[C@H](O)c1cccc(OCc2nc3ccccc3s2)c1
- Inhibition (Cavia porcellus [11]): 41%

Structure (SMILES): CNC(=O)N(C)CC(O)c1cccc(OCc2ccc3ccccc3n2)c1 (configuration not stated)
- inhibition in vivo at 25 mg/kg (Cavia porcellus [8]): 95%
- pInhibition (Cavia porcellus [12]): 92%

- inhibition (Cavia porcellus [4]): 82%
Structure (SMILES): CCNC(=O)N(C)CC(O)c1cccc(OCc2ccc3ccccc3n2)c1 (configuration not stated)
- Inhibition (Cavia porcellus [11]): 46%
- inhibition (Cavia porcellus [13]): inactive

- inhibition [5]: 56%
- IC50 [24]: > 100 µM
- inhibition (Cavia porcellus [3]): 56%
- inhibition (Cavia porcellus [4]): 91%
Structure (SMILES): CN1C[C@@H](c2cccc(OCc3ccc4ccccc4n3)c2)OC1=O
- ED50 (Cavia porcellus [14]): 95 mg/kg
- Inhibition (Cavia porcellus [11]): 56%
- ED50 (Cavia porcellus [15]): 42 mg/kg
- Potency (Cavia porcellus [16]): 2
- Potency (Cavia porcellus [17]): 1.1
- Potency (Cavia porcellus [18]): 2.2
- Potency (Cavia porcellus [19]): 2.5
- ED50 (Cavia porcellus [20]): 12 mg/kg
- ED50 (Cavia porcellus [21]): 36 mg/kg
- Potency (Cavia porcellus [22]): 3
- pkb (Cavia porcellus [23]): 6.09

- inhibition (Cavia porcellus [7]): inactive
- inhibition (Cavia porcellus [1]): 86%
Structure (SMILES): c1cncc(C2=NCC(c3cccc(OCc4ccc5ccccc5n4)c3)O2)c1 (configuration not stated)
- inhibition (Cavia porcellus [25]): inactive

- inhibition (Cavia porcellus [1]): 18%
Structure (SMILES): O=C(NCC(O)c1cccc(OCc2ccc3ccccc3n2)c1)c1ccccc1 (configuration not stated)
